Active and inactive are the calls of the source. The calls are words filed in the database; no cut-off is given here.
How the values were obtained:
[1] = molecular target: Cannabinoid receptor 2 (Mus musculus) (UniProt P47936); assay: Binding affinity to cannabinoid CB2 receptor in non transfected BALB/c mouse CD4+ T cells after 30 mins […] by confocal microscopic analysis in presence of CB2 receptor agonist GW842166X; format: cell-based; conditions: T-cell
[2] = molecular target: Cannabinoid receptor 2 (Mus musculus) (UniProt P47936); assay: Binding affinity to cannabinoid CB2 receptor in mouse B lymphocytes at 5 uM after 30 mins using PE-conjugated anti-B220 antibody staining by flow cytometric analysis in presence of GW842166X; format: cell-based
In short: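 Mouse lung mononuclear cells, prepared by collagenase digestion, were first preincubated on ice for 5 min with the CB2 agonist GW842166X at 100 µM. They were then stained with PE-conjugated anti-B220 antibody and NBD-labelled probe at 5 µM on ice for 30 min, and analysed by flow cytometry.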

[3] = molecular target: Cannabinoid receptor 2 (Mus musculus) (UniProt P47936); assay: Binding affinity to cannabinoid CB2 receptor in non transfected BALB/c mouse CD4+ T cells at 1 uM after 30 mins using PE-conjugated […] antibody staining by confocal microscopic analysis; format: cell-based; conditions: T-cell
In short: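 T cells were purified from peripheral lymph nodes of BALB/c mice and stained with PE-conjugated anti-CD4 antibody plus NBD-labelled probe at 0.1, 1.0 or 5 µM. Incubation on ice for 30 min is stated for the 5 µM condition. CD4+ cells were imaged by confocal microscopy (x40).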

[4] = molecular target: Cannabinoid receptor 2 (Mus musculus) (UniProt P47936); assay: Binding affinity to cannabinoid CB2 receptor in non transfected BALB/c mouse CD4+ T cells at 5 uM after 30 mins […] by confocal microscopic analysis; format: cell-based; conditions: T-cell
[5] = molecular target: Cannabinoid receptor 2 (Mus musculus) (UniProt P47936); assay: Binding affinity to cannabinoid CB2 receptor in non transfected BALB/c mouse CD4+ T cells at 0.1 uM after 30 mins using […] by confocal microscopic analysis; format: cell-based; conditions: T-cell
Cannabinoid receptor 2 = Cannabinoid receptor 2 (Homo sapiens, UniProt P34972); assay: Displacement of [3H]-CP55940 from human recombinant cannabinoid CB2 receptor expressed in CHO-K1 cells; format: cell-based
Cannabinoid receptor 2, sequence (P34972 whole entry): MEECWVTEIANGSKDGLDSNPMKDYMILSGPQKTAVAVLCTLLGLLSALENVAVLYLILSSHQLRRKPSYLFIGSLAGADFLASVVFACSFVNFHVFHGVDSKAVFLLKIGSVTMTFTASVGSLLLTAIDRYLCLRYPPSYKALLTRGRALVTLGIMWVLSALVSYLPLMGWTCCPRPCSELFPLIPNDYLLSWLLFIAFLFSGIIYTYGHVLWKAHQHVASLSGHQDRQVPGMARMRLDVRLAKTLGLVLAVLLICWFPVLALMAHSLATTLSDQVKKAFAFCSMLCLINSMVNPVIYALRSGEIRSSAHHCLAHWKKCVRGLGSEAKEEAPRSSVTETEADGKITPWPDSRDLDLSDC

[6] = molecular target: Cannabinoid receptor 1 (Homo sapiens) (UniProt P21554); assay: Displacement of [3H]-CP55940 from cannabinoid CB1 receptor at 10 uM
Cannabinoid receptor 1 (Homo sapiens), sequence (P21554 whole entry): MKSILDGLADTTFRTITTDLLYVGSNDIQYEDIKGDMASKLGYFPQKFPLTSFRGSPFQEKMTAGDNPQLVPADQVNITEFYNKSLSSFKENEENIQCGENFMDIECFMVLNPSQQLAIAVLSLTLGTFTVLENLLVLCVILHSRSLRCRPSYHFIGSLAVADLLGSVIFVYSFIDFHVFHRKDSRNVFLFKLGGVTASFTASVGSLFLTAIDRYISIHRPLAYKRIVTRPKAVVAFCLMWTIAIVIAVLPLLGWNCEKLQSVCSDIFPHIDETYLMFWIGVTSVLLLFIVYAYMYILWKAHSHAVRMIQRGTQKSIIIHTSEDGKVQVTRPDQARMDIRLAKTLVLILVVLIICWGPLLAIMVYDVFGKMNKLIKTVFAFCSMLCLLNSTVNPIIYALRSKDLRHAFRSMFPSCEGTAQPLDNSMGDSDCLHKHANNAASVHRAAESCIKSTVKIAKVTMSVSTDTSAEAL
In short: (§1)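 Single-point competitive radioligand binding screen at 10 µM test concentration, measured as % inhibition of radioligand binding. Radioligands: [3H]CP55940 for CB1, [3H]ketanserin for 5-HT2A, [3H]mesulergine for 5-HT2C. Run by the NIMH Psychoactive Drug Screening Program.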

[7] = molecular target: 5-hydroxytryptamine receptor 2A (Homo sapiens) (UniProt P28223); assay: Displacement of [3H]-kentanserin from 5HT2A receptor at 10 uM; in short: as §1
5-hydroxytryptamine receptor 2A (Homo sapiens), sequence (P28223 whole entry): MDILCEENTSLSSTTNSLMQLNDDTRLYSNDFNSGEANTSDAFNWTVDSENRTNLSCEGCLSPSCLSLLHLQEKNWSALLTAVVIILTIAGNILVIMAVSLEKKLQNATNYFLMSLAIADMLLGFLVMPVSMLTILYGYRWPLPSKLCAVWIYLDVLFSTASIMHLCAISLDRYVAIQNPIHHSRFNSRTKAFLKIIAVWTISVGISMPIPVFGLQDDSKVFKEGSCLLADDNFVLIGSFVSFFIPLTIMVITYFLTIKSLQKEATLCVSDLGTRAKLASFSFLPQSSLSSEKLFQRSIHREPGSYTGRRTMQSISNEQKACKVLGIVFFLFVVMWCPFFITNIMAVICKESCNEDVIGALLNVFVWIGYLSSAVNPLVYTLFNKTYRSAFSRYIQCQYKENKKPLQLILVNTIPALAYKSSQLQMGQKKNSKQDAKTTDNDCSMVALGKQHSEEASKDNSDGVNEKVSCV

[8] = molecular target: T1, 5-hydroxytryptamine receptor 2C (Homo sapiens) (UniProt P28335); assay: Displacement of [3H]-mesulergine from 5HT2C receptor at 10 uM; in short: as §1
T1 sequence (whole entry): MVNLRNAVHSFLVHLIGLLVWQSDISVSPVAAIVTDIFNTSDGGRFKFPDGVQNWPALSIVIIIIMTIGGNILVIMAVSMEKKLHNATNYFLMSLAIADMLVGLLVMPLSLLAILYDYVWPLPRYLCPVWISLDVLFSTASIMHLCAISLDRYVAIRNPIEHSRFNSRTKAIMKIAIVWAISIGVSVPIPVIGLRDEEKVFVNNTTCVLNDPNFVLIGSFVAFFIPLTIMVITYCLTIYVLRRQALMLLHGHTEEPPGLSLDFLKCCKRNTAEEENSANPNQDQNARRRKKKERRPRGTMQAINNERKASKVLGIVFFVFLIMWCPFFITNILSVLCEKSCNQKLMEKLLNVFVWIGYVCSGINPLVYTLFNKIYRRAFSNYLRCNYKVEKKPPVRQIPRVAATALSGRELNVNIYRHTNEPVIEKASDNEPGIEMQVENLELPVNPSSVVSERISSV

[9] = molecular target: Cannabinoid receptor 2 (Mus musculus) (UniProt P47936); assay: Binding affinity to cannabinoid CB2 receptor in mouse B lymphocytes at 5 uM after 30 mins using PE-conjugated anti-B220 antibody staining by flow cytometric analysis; format: cell-based
In short: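 Lung mononuclear cells from mice were prepared by collagenase digestion of lung tissue. They were stained with PE-conjugated anti-B220 antibody and NBD-labelled probe at 5 µM on ice for 30 min, then analysed by flow cytometry.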

Cannabinoid receptor 2 (Mus musculus), sequence (P47936 whole entry): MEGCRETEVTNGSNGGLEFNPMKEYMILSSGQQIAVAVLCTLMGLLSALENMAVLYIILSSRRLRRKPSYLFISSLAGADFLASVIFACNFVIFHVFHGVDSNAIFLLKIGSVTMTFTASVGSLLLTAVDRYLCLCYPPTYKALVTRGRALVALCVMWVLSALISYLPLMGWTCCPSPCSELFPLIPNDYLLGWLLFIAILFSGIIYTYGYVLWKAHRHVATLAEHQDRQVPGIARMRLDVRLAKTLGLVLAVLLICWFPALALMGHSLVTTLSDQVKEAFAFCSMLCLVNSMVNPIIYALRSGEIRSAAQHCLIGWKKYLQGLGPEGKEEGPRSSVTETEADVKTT

In the case of CCCCCN1C(=O)/C(=N\NC(=O)CN(C)c2ccc([N+](=O)[O-])c3nonc23)c2ccc(OC)cc21, the Activity [1] is reported as “inactive”, the Activity [2] is reported as “inactive” and the Activity [3] is reported as “inactive”. For the same compound, the Activity [4] was “Active”, the Activity [5] was “inactive” and the Ki (Cannabinoid receptor 2) was 387 nM. The inhibition [6] was < 40%, the inhibition [7] was < 40% and the inhibition [8] was < 40%. For the same compound, the Activity [9] was “Active”.
